Assay results from paper PMC5844832 (Bioorganic & medicinal chemistry, 2017).
One block for each molecule: values may come before it. *: point of attachment. FITC = O=C1OC2(c3ccc(O)cc3Oc3cc(O)ccc32)c2ccc(NC(=S)*)cc21; βAla = NCCC(=O)O

Tests used:
Petit-LUBAC = biological target: T1, Petit-LUBAC (Homo sapiens, UniProt Q96EP0+Q9BYM8); assay: Native gel shift assay; type: binding; settings: 2.5 μM FITC peptide, 50 μg/mL protein, 1 h 37 °C, hrCNE
T1 sequence (Q96EP0 474-1072): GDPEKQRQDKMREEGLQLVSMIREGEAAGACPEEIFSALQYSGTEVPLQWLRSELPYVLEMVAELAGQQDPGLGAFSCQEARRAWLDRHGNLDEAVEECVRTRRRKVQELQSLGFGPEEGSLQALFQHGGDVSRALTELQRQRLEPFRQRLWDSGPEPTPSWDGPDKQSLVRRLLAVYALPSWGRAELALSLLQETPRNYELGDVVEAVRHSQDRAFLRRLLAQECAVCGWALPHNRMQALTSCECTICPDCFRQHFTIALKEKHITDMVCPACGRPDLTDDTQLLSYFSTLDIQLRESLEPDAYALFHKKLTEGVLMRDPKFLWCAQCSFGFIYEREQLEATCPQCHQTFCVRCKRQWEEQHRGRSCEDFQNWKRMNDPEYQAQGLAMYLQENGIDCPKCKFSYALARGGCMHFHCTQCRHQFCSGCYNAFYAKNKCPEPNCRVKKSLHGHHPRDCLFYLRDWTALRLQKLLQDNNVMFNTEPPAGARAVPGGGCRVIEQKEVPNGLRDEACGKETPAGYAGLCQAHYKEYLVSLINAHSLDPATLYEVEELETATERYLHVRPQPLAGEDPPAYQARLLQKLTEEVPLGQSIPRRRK
T1 sequence (Q9BYM8 1-191): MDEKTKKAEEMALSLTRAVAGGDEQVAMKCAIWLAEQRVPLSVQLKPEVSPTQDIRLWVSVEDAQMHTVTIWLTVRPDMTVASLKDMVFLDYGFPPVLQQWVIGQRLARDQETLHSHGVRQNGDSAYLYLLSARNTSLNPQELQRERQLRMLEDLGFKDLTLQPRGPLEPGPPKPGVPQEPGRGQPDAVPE
Outline: (§1)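 Recombinant protein, expressed in Rosetta (DE3) E. coli, was mixed at 50 μg/mL with 2.5 μM FITC-peptide in 1X ubiquitylation buffer, with or without 20 μM unlabelled peptide competitor. Mixtures were incubated 1 h at 37 °C and resolved on 5% acrylamide native gels (bis-Tris, pH 7.0; Tricine/imidazole/deoxycholate cathode buffer) at […] for 4–5 h at 4 °C. Fluorescent bands were imaged, with protein-only lanes as controls.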

HOIP-UBA = biological target: T2, HOIP-UBA (Homo sapiens, UniProt Q96EP0); assay: Native gel shift assay; type: binding; settings: 2.5 μM FITC peptide, 50 μg/mL protein, 1 h 37 °C, hrCNE
T2 sequence (Q96EP0 480-636): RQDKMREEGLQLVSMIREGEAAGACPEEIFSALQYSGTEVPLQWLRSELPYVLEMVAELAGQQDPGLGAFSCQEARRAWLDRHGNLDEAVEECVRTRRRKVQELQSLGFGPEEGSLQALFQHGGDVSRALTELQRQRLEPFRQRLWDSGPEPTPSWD

HOIL-UBL = biological target: T3, HOIL-UBL (Homo sapiens, UniProt Q9BYM8); assay: Native gel shift assay; type: binding; settings: 2.5 μM FITC peptide, 50 μg/mL protein, 1 h 37 °C, hrCNE
T3 sequence (Q9BYM8 37-128): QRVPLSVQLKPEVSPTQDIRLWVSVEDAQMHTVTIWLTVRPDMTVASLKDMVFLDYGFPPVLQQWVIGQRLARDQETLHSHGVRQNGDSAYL
Outline: as §1

GST-HOIP-UBA = biological target: T4, GST-HOIP-UBA (human, UniProt Q96EP0 480-636); assay: SPR
T4 sequence: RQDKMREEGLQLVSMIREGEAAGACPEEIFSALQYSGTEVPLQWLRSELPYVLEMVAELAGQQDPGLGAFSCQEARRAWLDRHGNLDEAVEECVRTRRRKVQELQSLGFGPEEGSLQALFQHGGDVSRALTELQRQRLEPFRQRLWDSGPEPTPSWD

His6-HOIL-UBL = biological target: T5, His6-HOIL-UBL (human, UniProt Q9BYM8-1 37-137); assay: SPR
T5 sequence: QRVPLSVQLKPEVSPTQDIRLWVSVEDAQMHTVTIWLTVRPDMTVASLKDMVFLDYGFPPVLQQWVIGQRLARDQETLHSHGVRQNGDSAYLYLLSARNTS

[1] = biological target: T6, Petit-LUBAC (truncated sub-complex of LUBAC: HOIL-1L 1-191 and HOIP 474-1072) (human, UniProt Q9BYM8-1 1-191; Q96EP0 474-1072); assay: native gel or EMSA
T6 sequence (looked up) 1: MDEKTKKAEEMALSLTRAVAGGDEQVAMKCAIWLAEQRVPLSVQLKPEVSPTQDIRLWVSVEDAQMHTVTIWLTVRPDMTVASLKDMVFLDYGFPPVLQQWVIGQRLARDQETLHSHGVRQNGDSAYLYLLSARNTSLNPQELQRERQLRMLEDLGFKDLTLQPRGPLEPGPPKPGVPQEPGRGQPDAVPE
T6 sequence (looked up) 2: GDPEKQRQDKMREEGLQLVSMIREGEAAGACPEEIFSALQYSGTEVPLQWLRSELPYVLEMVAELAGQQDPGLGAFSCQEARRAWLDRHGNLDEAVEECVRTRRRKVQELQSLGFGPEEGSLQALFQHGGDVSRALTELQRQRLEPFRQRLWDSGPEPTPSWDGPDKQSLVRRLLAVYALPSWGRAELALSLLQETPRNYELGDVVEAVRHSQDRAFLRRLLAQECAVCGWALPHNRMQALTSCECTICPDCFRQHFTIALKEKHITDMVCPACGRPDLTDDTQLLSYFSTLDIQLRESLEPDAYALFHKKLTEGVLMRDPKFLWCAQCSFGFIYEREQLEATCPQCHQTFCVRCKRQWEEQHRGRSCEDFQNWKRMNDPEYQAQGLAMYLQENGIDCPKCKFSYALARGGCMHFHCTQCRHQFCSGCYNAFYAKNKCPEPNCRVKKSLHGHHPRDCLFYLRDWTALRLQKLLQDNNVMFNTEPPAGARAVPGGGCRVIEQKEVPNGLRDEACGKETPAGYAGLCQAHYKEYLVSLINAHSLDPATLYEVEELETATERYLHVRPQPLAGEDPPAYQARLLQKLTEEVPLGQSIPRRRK

[2] = biological target: T7, HOIP residues 474-1072 (the HOIP chain of Petit-LUBAC) (human, UniProt Q96EP0 474-1072); assay: native gel or EMSA
T7 sequence (looked up): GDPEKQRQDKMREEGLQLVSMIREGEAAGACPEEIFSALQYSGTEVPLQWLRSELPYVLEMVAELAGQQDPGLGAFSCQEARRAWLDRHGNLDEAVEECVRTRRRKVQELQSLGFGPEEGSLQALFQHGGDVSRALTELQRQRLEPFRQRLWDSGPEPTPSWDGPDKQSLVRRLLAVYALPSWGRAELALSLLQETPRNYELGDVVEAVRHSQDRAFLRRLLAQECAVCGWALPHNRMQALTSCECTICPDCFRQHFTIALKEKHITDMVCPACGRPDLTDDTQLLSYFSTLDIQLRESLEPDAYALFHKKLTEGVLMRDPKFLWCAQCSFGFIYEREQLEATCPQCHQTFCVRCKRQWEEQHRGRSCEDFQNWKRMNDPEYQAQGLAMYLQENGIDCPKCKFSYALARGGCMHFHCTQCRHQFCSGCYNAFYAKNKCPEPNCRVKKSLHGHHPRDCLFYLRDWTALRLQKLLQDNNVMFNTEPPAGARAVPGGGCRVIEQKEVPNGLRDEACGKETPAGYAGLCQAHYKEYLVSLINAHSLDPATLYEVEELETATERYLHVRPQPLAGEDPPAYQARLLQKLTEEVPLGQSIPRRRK

Gel shift of FITC-labelled peptide with Petit-LUBAC (Petit-LUBAC): higher shifted molecular weight
Gel shift of FITC-labelled peptide with HOIL-UBL (HOIL-UBL): no shift was observed
Molecule: 1: unstapled peptide based on 22-amino acid region of HOIP-UBA (residues 606-627) ({Ac-βAla}-SRALTELQRQRLEPFRQRLWDS-NH2) [Compound 1]
Gel shift of FITC-labelled peptide with HOIP-UBA (HOIP-UBA): a shift similar to the one observed with Petit-LUBAC was observed

Kd (GST-HOIP-UBA): 4.28 µM
B1: N-P2G (6), N-stapled P2G HOIP peptide (peptide)
chain: SRALTELQRQRLEGFRQRLWDS
modifications: N-terminal β-alanine; N-terminal acetyl; hydrocarbon staple between two cross-linking amino acids in the N-terminal (α8) helix

Kd (His6-HOIL-UBL): 97.3 µM
Kd (GST-HOIP-UBA): 81.4 µM
Molecule: {Ac-βAla}-SRALTELQRQRLEGFRQRLWDS-NH2 (peptide, UniProt Q96EP0 606-627, looked up) [P2G WT (5), unstapled HOIP peptide with proline-to-glycine substitution]

binding result [1]: binds
Molecule: {FITC-βAla}-SRALTELQRQRLEPFRQRLWDS-NH2 (peptide, UniProt Q96EP0 606-627, looked up) [FITC labeled HOIP WT (1) peptide]

binding result [2]: binds
B2: HOIL-1L residues 1-191 (the HOIL chain of Petit-LUBAC) (domain or fragment, human, UniProt Q9BYM8-1 1-191, looked up)
chain: MDEKTKKAEEMALSLTRAVAGGDEQVAMKCAIWLAEQRVPLSVQLKPEVSPTQDIRLWVSVEDAQMHTVTIWLTVRPDMTVASLKDMVFLDYGFPPVLQQWVIGQRLARDQETLHSHGVRQNGDSAYLYLLSARNTSLNPQELQRERQLRMLEDLGFKDLTLQPRGPLEPGPPKPGVPQEPGRGQPDAVPE
